# According to ChEMBL document CHEMBL4138155, “Design, synthesis and biochemical evaluation of novel multi-target inhibitors as potential anti-Parkinson agents” (Eur J Med Chem, 2018):
# How the values were obtained:
# [1] = target: T1, Amine oxidase [flavin-containing] A (Homo sapiens, UniProt P21397); assay: Inhibition of recombinant human MAO-A using kynuramine as substrate after 20 mins by fluorescence assay
# T1 sequence (P21397 whole entry): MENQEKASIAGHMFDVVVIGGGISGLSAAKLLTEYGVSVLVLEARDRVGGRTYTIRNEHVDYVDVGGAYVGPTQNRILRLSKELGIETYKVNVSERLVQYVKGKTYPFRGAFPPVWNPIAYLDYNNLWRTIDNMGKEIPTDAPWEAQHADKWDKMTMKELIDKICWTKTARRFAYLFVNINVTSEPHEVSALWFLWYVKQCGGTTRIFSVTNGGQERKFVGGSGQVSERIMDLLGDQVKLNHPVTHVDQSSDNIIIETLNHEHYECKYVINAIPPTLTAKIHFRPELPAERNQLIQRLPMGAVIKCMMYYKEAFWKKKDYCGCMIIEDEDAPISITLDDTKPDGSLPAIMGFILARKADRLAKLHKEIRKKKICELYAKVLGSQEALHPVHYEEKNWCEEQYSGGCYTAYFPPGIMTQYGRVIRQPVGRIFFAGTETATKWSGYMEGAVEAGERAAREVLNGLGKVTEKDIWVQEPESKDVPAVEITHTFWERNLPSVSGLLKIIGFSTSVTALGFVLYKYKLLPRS
# [2] = Antioxidant activity assessed as cupric ion reducing activity after 30 mins by CUPRAC assay; type: functional
# Outline: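 Sample mixed with CuCl2 (10 mM), neocuproine (7.5 mM) and NH4Ac buffer (1 M, pH 7.0) stock reagents; blank lacks CuCl2. Absorbance at 450 nm after 30 min at room temperature, blank subtracted. Expressed as EC50.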
# [3] = target: T2, Amine oxidase [flavin-containing] B (Homo sapiens, UniProt P27338)
# T2 sequence (P27338 whole entry): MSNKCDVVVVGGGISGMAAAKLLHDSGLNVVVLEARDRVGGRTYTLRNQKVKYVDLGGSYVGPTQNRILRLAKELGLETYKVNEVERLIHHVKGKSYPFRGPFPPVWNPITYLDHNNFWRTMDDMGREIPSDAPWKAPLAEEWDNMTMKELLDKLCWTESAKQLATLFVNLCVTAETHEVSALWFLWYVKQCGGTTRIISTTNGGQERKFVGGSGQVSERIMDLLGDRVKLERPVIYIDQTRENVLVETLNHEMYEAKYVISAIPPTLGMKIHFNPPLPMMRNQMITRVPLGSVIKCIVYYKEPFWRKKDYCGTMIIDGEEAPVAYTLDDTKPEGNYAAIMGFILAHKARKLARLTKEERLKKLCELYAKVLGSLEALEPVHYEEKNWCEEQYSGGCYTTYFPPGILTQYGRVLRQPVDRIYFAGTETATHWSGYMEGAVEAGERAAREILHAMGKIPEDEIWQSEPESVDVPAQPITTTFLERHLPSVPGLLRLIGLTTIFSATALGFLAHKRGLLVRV
# [4] = Antioxidant activity assessed as total antioxidant capacity after 90 mins by phosphomolybdenum method; type: functional
# Outline: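 Sample combined with reagent of 0.6 M sulphuric acid, 28 mM sodium phosphate and 4 mM ammonium molybdate; heated 90 min at 95 °C, absorbance at 695 nm. EC50 = concentration giving absorbance 0.5; trolox as reference.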
# [5] = Antioxidant activity assessed as ferric ion reducing activity using Fe3+-TPTZ after 30 mins by FRAP assay; type: functional
# Outline: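 FRAP reagent: acetate buffer (0.3 M, pH 3.6), TPTZ (10 mM) in 40 mM HCl and FeCl3 (20 mM), 10:1:1 v/v/v. Sample added, 30 min at room temperature, absorbance at 593 nm. Expressed as EC50.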
# [6] = Antioxidant activity assessed as ABTS radical scavenging activity measured after 12 to 16 hrs; type: functional
# Outline: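 ABTS radical cation generated from 7 mM ABTS with 2.45 mM potassium persulphate, 12-16 h dark at room temperature, then diluted with methanol to A734 0.700 ± 0.02. Sample mixed with ABTS solution, 30 min at room temperature, absorbance read at 734 nm. IC50 = concentration scavenging 50% of radicals; trolox reference.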
# [7] = target: Cholinesterase (Equus caballus) (UniProt P81908); assay: Inhibition of horse serum BuChE at 3 uM using butyrylthiocholine iodide as substrate preincubated for 15 mins followed by substrate addition measured after 10 mins by spectrophotometry based-Ellman's method
# [8] = Antioxidant activity assessed as DPPH radical scavenging activity after 30 mins; type: functional
# Outline: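 Sample added to 0.004% DPPH in methanol, kept 30 min in the dark at room temperature, absorbance read at 517 nm. IC50 taken as the concentration scavenging 50% of DPPH radicals; trolox as reference.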
# [9] = target: T2, Amine oxidase [flavin-containing] B; assay: Reversible inhibition of recombinant human MAO-B assessed as residual activity at 4 times IC50 using kynuramine as substrate pre-incubated for 15 mins followed by 2 fold dilution of compound for 24 hrs and subsequent substrate addition measured after 20 mins by fluorescence assay relative to control
# [10] = target: T2, Amine oxidase [flavin-containing] B; assay: Competitive inhibition of recombinant human MAO-B using kynuramine as substrate pre-incubated for 15 mins followed by 2 fold compound dilution for 24 hrs and subsequent substrate addition measured after 20 mins by Lineweaver-Burk plot analysis
# Outline: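 20 min at 37 °C, NaOH stop, 4-hydroxyquinoline fluorescence read. Six Lineweaver-Burk plots; Ki from x-intercept of slope versus inhibitor concentration.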
# [11] = target: T2, Amine oxidase [flavin-containing] B; assay: Inhibition of recombinant human MAO-B assessed as residual activity at 4 times IC50 using kynuramine as substrate pre-incubated for 15 mins substrate addition measured after 20 mins by fluorescence assay relative to control
# Cholinesterase (Equus caballus), sequence (P81908 whole entry): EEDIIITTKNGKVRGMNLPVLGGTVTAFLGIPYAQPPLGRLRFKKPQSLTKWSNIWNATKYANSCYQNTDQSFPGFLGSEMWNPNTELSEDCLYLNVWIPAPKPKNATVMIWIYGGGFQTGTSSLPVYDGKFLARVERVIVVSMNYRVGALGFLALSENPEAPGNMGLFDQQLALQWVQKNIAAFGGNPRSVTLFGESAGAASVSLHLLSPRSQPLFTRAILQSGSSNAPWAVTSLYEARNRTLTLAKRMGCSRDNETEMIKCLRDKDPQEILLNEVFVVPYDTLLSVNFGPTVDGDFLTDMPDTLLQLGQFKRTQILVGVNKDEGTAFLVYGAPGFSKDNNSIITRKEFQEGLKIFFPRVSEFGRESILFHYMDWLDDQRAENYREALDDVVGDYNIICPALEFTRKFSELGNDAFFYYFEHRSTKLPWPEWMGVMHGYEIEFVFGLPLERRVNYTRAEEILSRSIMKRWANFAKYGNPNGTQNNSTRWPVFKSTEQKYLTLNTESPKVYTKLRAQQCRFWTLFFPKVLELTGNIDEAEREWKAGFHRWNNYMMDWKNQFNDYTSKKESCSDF
SMILES,IC50 [1] [µM],EC50 [2] [µM],IC50 [3] [µM],EC50 [4] [µM],EC50 [5] [µM],IC50 [6] [µM],inhibition [7] [%],IC50 [8] [µM],Activity [9] [%],Ki [10] [µM],Activity [11] [%]
O=[N+]([O-])c1cccc(-c2csc(NN=C3CCCCC3)n2)c1,2.56,320,0.047,1430,330,1100,8.41,1200,–,–,–
O=[N+]([O-])c1cccc(-c2csc(NN=C3CCCCCC3)n2)c1,1.59,410,0.0086,1230,420,1070,7.11,1220,–,–,–
COc1ccc2c3c1O[C@H]1C[C@@H](O)C=C[C@@]31CCN(C)C2,–,–,–,–,–,–,13.6,–,–,–,–
C/C(=N/Nc1nc(-c2cccc([N+](=O)[O-])c2)cs1)C1CCCCC1,29.1,610,0.0072,1190,670,1050,6.22,1350,–,–,–
CCCC/C(CC)=N\Nc1nc(-c2cccc([N+](=O)[O-])c2)cs1,6.03,550,0.182,1560,410,1040,10,1260,–,–,–
CC(C)=NNc1nc(-c2cccc([N+](=O)[O-])c2)cs1,1.07,510,0.716,1750,340,1070,12.8,1160,–,–,–
CCC/C(CC)=N\Nc1nc(-c2cccc([N+](=O)[O-])c2)cs1,4.86,530,0.189,1250,390,1040,11,1230,–,–,–
CC/C(C)=N\Nc1nc(-c2cccc([N+](=O)[O-])c2)cs1,20.5,580,0.351,1650,420,1040,12.1,1180,–,–,–
C/C(CC(C)C)=N/Nc1nc(-c2cccc([N+](=O)[O-])c2)cs1,4.41,570,0.012,1130,420,1050,8.98,1350,–,–,–
O=[N+]([O-])c1cccc(-c2csc(NN=C3CCCCCCC3)n2)c1,1.82,440,0.01,1220,390,1090,7.64,1280,–,–,–
CCCCCC/C(C)=N\Nc1nc(-c2cccc([N+](=O)[O-])c2)cs1,10.9,530,0.626,1240,390,1110,9.54,1150,–,–,–
C/C(=N/Nc1nc(-c2cccc([N+](=O)[O-])c2)cs1)C1CC1,2.66,530,0.0053,1470,470,1060,12.8,1260,91,0.0073,46
CCCC/C(C)=N\Nc1nc(-c2cccc([N+](=O)[O-])c2)cs1,6.33,520,0.118,1460,370,1060,11.3,1180,–,–,–
CCC(CC)=NNc1nc(-c2cccc([N+](=O)[O-])c2)cs1,24.3,460,0.053,1100,340,1040,7.45,1130,–,–,–
Cc1c(C)c2c(c(C)c1O)CCC(C)(C(=O)O)O2 (stereo not given) [TROLOX],–,240,–,1130,160,660,–,400,–,–,–
CC1CCC(=NNc2nc(-c3cccc([N+](=O)[O-])c3)cs2)CC1 (stereo not given),4.25,390,0.237,1130,390,1090,4.87,1180,–,–,–
C=CCC/C(C)=N\Nc1nc(-c2cccc([N+](=O)[O-])c2)cs1,3.99,460,0.101,1150,330,1040,6.35,1210,–,–,–
CCC/C(C)=N\Nc1nc(-c2cccc([N+](=O)[O-])c2)cs1,38,550,0.055,1200,450,1040,5.16,1200,–,–,–
O=[N+]([O-])c1cccc(-c2csc(NN=C3CCCC3)n2)c1,3.46,510,0.095,1340,400,1100,12.4,1180,–,–,–
